Test results taken from ChEMBL document CHEMBL1155286, “Second generation of 2H-benzimidazole 1,3-dioxide derivatives as anti-trypanosomatid agents: synthesis, biological evaluation, and mode of action studies” (Eur J Med Chem, 2009).
Active and inactive are the calls of the source. The calls are words filed in the database; no cut-off is given here.

Legend:
Trypanosoma cruzi [1] = test: Antitrypanosomal activity against Trypanosoma cruzi CL Brener trypomastigotes infected in Vero cells assessed as parasite lysis at 25 uM after 19 hrs relative to untreated control; type: functional
Method in brief: (§1)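 Cell-culture trypomastigotes released from infected Vero cells (37 °C, 5% CO2, 5–7 days), collected by centrifugation and allowed 4 h at 37 °C to swim off. Supernatant parasites exposed to 10.0–50.0 μM for 2–26 h; lysis counted in a Neubauer chamber relative to untreated parasites; three independent experiments.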

Trypanosoma cruzi [2] = test: Antitrypanosomal activity against Trypanosoma cruzi CL Brener trypomastigotes infected in Vero cells assessed as parasite lysis at 50 uM after 2 hrs relative to untreated control; type: functional; method in brief: as §1
Trypanosoma cruzi [3] = test: Antitrypanosomal activity against Trypanosoma cruzi CL Brener trypomastigotes infected in Vero cells assessed as parasite lysis at 50 uM after 19 hrs relative to untreated control; type: functional; method in brief: as §1
Trypanosoma cruzi [4] = test: Antitrypanosomal activity against Trypanosoma cruzi CL Brener epimastigotes after 5 days by MTT assay; type: functional; settings: 120 h, read-out: ID50
Method in brief: (§2)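 Epimastigotes (T. cruzi strains, BHI-Tryptose + 5% FBS, 28 °C) or L. braziliensis LTB300 promastigotes (axenic RPMI + 5% FBS, 28 °C) from exponential culture in 24-well plates; compounds from DMSO stock added for 5 days. Washed in PBS, 0.4 mg/mL MTT at 37 °C for 3 h, formazan dissolved in DMSO, OD595 read. Triplicate per concentration, six growth controls; 1.0–50.0 μM dose-response, ID50 = concentration reducing absorbance ratio to 50%; three independent experiments.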

Trypanosoma cruzi [5] = test: Antitrypanosomal activity against Trypanosoma cruzi Y epimastigotes after 5 days by MTT assay; type: functional; settings: 120 h, read-out: ID50; method in brief: as §2
Leishmania braziliensis = test: Antiparasitic activity against Leishmania braziliensis MHOM/BR/00/LTB300 after 5 days by MTT assay; type: functional; settings: MHOM/BR/00/LTB300, 120 h, read-out: ID50; method in brief: as §2
Trypanosoma cruzi [6] = test: Antitrypanosomal activity against Trypanosoma cruzi Colombiana assessed as parasitic cytotoxicity at 25 uM after 5 days by MTT assay; type: functional
Method in brief: (§3)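 Single 25 μM dose for 5 days on exponential-phase epimastigotes in BHI-Tryptose + 5% FBS, 24-well plates; MTT 0.4 mg/mL, 3 h at 37 °C after PBS wash, formazan in DMSO, OD595. PCyt = [[…] (ODd − ODdm)/(ODc − ODcm)] × 100 with medium-only blanks, compound-in-medium blanks and growth controls; three independent experiments.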

Trypanosoma cruzi [7] = test: Reduction of end products excretion levels in Trypanosoma cruzi Y epimastigotes after 2 days by [1H]NMR method; type: functional, organism-based
Method in brief: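 Y-strain epimastigotes treated 2 days with 5 μM compound; culture centrifuged 1500 g, 10 min, 4 °C, parasite-free supernatant stored at −20 °C. Supernatant plus DMF internal standard and D2O run by 1H NMR with water suppression; metabolite peaks confirmed by spiking and standards, compared to untreated and parasite-free medium.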

Trypanosoma cruzi [8] = test: Antitrypanosomal activity against Trypanosoma cruzi CL Brener epimastigotes assessed as parasitic cytotoxicity at 25 uM after 5 days by MTT assay; type: functional; method in brief: as §3
Trypanosoma cruzi [9] = test: Antitrypanosomal activity against Trypanosoma cruzi Tulahuen 2 epimastigotes assessed as inhibition of parasite growth after 5 days; type: functional; settings: Trypanosoma cruzi, Tulahuen 2, 120 h; read-out: ID50 (the source's name)
Method in brief: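 Stationary-phase (10-day) Tulahuen 2 epimastigotes inoculated at 1×10^6 cells/mL in BHI-Tryptose + 5% FBS, 28 °C, drug added from DMSO stock (final DMSO ≤0.4%; control 0.4% DMSO). Growth followed as A600; inhibition from day-5 vs day-0 absorbance relative to control. ID50 = concentration reducing absorbance ratio to 50%; three independent experiments.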

Trypanosoma cruzi [10] = test: Antitrypanosomal activity against Trypanosoma cruzi CL Brener trypomastigotes infected in Vero cells assessed as parasite lysis at 5 uM after 22 hrs relative to untreated control; type: functional
Trypanosoma cruzi [11] = test: Antitrypanosomal activity against Trypanosoma cruzi CL Brener trypomastigotes infected in Vero cells assessed as parasite lysis at 10 uM after 2 hrs relative to untreated control; type: functional; method in brief: as §1
Trypanosoma cruzi [12] = test: Antitrypanosomal activity against Trypanosoma cruzi CL Brener trypomastigotes infected in Vero cells assessed as parasite lysis at 10 uM after 3 hrs relative to untreated control; type: functional; method in brief: as §1
Trypanosoma cruzi [13] = test: Antitrypanosomal activity against Trypanosoma cruzi CL Brener trypomastigotes infected in Vero cells assessed as parasite lysis at 10 uM after 22 hrs relative to untreated control; type: functional; method in brief: as §1
Trypanosoma cruzi [14] = test: Antitrypanosomal activity against Trypanosoma cruzi CL Brener trypomastigotes infected in Vero cells assessed as parasite lysis at 10 uM after 26 hrs relative to untreated control; type: functional; method in brief: as §1

Molecule `CC1(C)[N+]([O-])=c2ccc(/C=C/c3ccccc3)cc2=[N+]1[O-]` has an Activity (Trypanosoma cruzi [1]) of 64%, an Activity (Trypanosoma cruzi [2]) of 32% and an Activity (Trypanosoma cruzi [3]) of 100%. For the same molecule, the IC50 (Trypanosoma cruzi [4]) was 8.5 µM, the IC50 (Trypanosoma cruzi [5]) was 6 µM and the IC50 (Leishmania braziliensis) was 3.5 µM. For the same molecule, the Activity (Trypanosoma cruzi [6]) was 92.3%, the Activity (Trypanosoma cruzi [7]) was “Active” and the Activity (Trypanosoma cruzi [8]) was 78.4%. The IC50 (Trypanosoma cruzi [9]) was 3.4 µM, the Activity (Trypanosoma cruzi [10]) was 31% and the Activity (Trypanosoma cruzi [11]) was 3%. The Activity (Trypanosoma cruzi [12]) was 32%, the Activity (Trypanosoma cruzi [13]) was 84% and the Activity (Trypanosoma cruzi [14]) was 100%.
